ABCB1 inh: ABCB1 efflux pump inhibitors, primary screen, cell-based, multiplex, flow cytometry, ABCG2 counter-screen | hit rate 0.067% among 190,000 | CCRF-Adr cells, JC-1 efflux | inhibition, % at 6.6 µM; in the data active = inhibition above about 40%;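 also: 0% = vehicle and 100% = reference inhibitor; higher value means more JC-1 retained so stronger ABCB1 efflux block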
Lmaj promast: Leishmania major promastigote growth inhibition, primary screen; Leishmania major promastigotes, resazurin fluorescence viability; inhibition, % at 10 µM; hit rate 9% among 200,000; AID 1063, 2008;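 also: promastigotes grown with compound for 44 hours at 28 °C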
PKD1 kinase inh: inhibitors of human PKD1 kinase, biochemical, fluorescence polarization | inhibition, % (test concentration not listed) | AID 797, 2007 | hit rate 0.056% among 200,000 | PKD1 kinase fluorescence polarization assay | Serine/threonine-protein kinase D1 (Homo sapiens), Q15139
Target sequence (Q15139 whole entry, looked up): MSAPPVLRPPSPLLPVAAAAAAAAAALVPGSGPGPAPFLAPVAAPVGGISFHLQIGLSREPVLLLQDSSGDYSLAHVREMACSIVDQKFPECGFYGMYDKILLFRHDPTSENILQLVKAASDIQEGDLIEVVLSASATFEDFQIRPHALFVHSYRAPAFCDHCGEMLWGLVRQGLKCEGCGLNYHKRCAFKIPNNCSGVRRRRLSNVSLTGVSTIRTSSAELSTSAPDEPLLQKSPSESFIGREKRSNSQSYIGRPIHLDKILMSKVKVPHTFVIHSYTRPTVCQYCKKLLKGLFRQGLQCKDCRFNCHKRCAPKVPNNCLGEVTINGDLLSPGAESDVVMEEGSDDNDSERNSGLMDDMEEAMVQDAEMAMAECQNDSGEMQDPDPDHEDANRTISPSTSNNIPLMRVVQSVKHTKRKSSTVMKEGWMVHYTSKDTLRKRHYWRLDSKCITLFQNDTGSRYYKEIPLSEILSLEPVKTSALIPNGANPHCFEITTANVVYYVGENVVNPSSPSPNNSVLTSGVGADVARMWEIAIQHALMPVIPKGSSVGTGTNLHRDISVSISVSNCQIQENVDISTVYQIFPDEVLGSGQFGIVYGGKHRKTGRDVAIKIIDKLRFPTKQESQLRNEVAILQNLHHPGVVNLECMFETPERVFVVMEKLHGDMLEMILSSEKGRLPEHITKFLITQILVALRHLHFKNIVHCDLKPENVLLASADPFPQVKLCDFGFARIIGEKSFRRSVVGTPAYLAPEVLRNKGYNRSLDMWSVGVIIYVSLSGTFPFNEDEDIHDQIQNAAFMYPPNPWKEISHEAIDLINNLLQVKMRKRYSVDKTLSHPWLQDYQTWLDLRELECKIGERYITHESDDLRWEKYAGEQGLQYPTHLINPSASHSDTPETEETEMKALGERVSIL
ABCG2 block: ABCG2 efflux pump inhibitors, primary screen, multiplex with ABCB1, IgMXP3 cells, flow cytometry; JC-1 efflux; AID 1325, 2008; inhibition, % at 6.6 µM; hit rate 0.1% among 190,000; Broad substrate specificity ATP-binding cassette transporter ABCG2 (Homo sapiens), Q9UNQ0;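 active = inhibition above 80%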;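 also: 0% = DMSO and 100% = nicardipine control wells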
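Assay system – ABCG2 IgMXP3 and barcoded ABCB1 CCRF-Adr cell mix · Input – 3 million cells/mL in well · Reagent – JC-1 fluorescent substrate · Compound – single test compound dose, 6.6 µM final · Timing – 10 min exposure at 25 °C with rotation, no wash · Detection – flow cytometry of retained JC-1 fluorescence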
GSH bead fluor: compound fluorescence on glutathione beads, profiling panel, artefact control, biophysical, 488/530 nm, flow cytometry. GSH beads flow cytometry, compound fluorescence 488/530 nm; hits give high values. fluorescence (KMESF) at 10 µM. hit rate 0.25% among 190,000; in the data active = fluorescence above about 89;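 also: glutathione beads carrying GST-tagged Bcl family fusion proteins plus one bare bead set; values are compound well signal with DMSO vehicle wells as background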
Avidin fluor: green autofluorescence of compounds with avidin beads – biophysical, 488/530 nm, flow cytometry, artefact control, profiling panel; compound fluorescence 488/530 nm; hits give high values; fluorescence (KMESF) at 10 µM; AID 1775, 2009; hit rate 0.38% among 220,000; in the data active = fluorescence above about 47
An asterisk follows results filed as active; · = no result shown. This is one part of a sample in which hits are shown more often than they occur. Rule as the data show it, unless noted: active = inhibition above about 50%; inactive = the rest.

SMILES	ABCB1 inh	Lmaj promast	PKD1 kinase inh	ABCG2 block	GSH bead fluor	Avidin fluor
Cc1ccc(N/N=C(\C#N)C(=N)N2CCOCC2)cc1	0.5	86.8*	-2.4	34.3	10	14
S=C(Nc1cccc(Cl)c1Cl)N1CCC2(CC1)OCCO2	0.1	-4.4	-8.0	1.8	15	10
O=C(Nc1ccc2c(c1)OCO2)C1CCN(Cc2cnn(-c3ccccc3)c2-n2cccc2)CC1	0.7	98.4*	-11.2	2.2	44	3
CCOC(=O)CN(C(=O)CSc1nnc(CNc2ccc(F)cc2)o1)c1ccccc1	-1.7	14.1	11.4	-1.2	35	5
CCN(CC)S(=O)(=O)c1ccc(C2=NOC3(C2)N(C)c2ccccc2C3(C)C)cc1 (centres undefined)	1.4	83.5*	-12.9	5.0	8	11
COc1cc2c3c(c1)C(C)=CC(C)(C)N3C(=O)C2=O	0.2	56.1*	-0.8	0.7	22	10
O=C(NC1CCCC1)C1CCN(c2cnccn2)CC1	-0.5	5.1	2.2	2.2	14	10
CCOc1ccccc1Nc1nc(-c2sc(NC(=O)c3ccco3)nc2C)cs1	-0.4	99.4*	1.3	-2.0	22	24
Cc1nn(Cc2ccccc2)c(Cl)c1/C=C/C(=O)OCC(=O)N(C)C1CCS(=O)(=O)C1 (centres undefined)	0.5	-0.1	2.3	0.2	12	10
COCC1CCN(Cc2nc(COc3ccccc3)no2)C1 (centres undefined)	0.2	-6.2	-3.6	0.7	13	7
O=C(CSc1nnc(-c2ccc(Cl)s2)o1)N1CCOCC1	·	-1.8	-1.5	·	·	·
Cc1ccnn1CC(=O)N/N=C/c1ccc([N+](=O)[O-])s1	·	·	·	·	·	4
COc1cc(CN2CCN(CCc3ccccc3)C(CCO)C2)cc(OC)c1 (centres undefined)	7.6	63.9*	-2.3	18.4	14	2
CC(=O)Nc1ccc(-c2csc(Nc3cc(C)ccn3)n2)cc1	-1.1	59.9*	-5.0	-5.0	26	8
CSCCC(NS(=O)(=O)c1ccc(Cl)cc1)C(=O)OCC(=O)N(C(C)C)C(C)C (centres undefined)	1.4	4.7	-0.9	20.5	37	16
N=c1n(CC(=O)c2ccc([N+](=O)[O-])cc2)c2ccccc2n1Cc1ccccc1	0.2	99.3*	-4.5	21.4	10	23
Fc1ccccc1NC(=S)N1CCN(Cc2ccc3c(c2)OCO3)CC1	0.4	11.7	0.5	1.6	11	9
COc1ccc(-c2ccc(SCC(=O)c3ccc(F)cc3)nn2)cc1OC	1.9	62.6*	16.2	8.9	14	12
Cc1nc(NC(=O)CSc2nc3cccnc3n2C2CCCCC2)sc1C	0.4	-3.5	-6.6	1.0	10	36
CCOC(=O)c1ccc(NC(=S)N(CCCN(CC)CC)Cc2ccco2)cc1	0.1	99.7*	0.8	0.5	12	8
CC(=O)Nc1ccc(-c2csc(Nc3ccc(Cl)cn3)n2)cc1	0.0	58.8*	-6.8	1.1	11	21
O=C(Nc1cccc([N+](=O)[O-])c1)c1ccc2c(c1)OCCO2	1.8	51.9*	-6.7	23.9	7	15
Cc1ccn(-c2cc(O)c(-n3ccc(C)n3)cc2O)n1	0.4	-5.6	-3.0	1.6	30	9
CCOc1ccc(OCCOCCN2CCOCC2)cc1	0.7	93.6*	-3.1	1.4	12	17
Cc1ccccc1OCc1nnc(SCC(=O)Nc2c(C)n(C)n(-c3ccccc3)c2=O)n1-c1ccccc1	0.9	58.7*	-10.6	0.0	9	17
SMILES	ABCB1 inh	Lmaj promast	PKD1 kinase inh	ABCG2 block	GSH bead fluor	Avidin fluor
CCOC(=O)c1c(NC(=O)CN2CCCCC2)sc2c1CCCC2O (centres undefined)	1.2	13.7	0.4	2.3	24	7
COC(=O)c1cn(CC(=O)Nc2ccc(F)cc2)c2ccccc12	0.5	-3.7	0.7	5.8	13	9
O=C(CSc1ccc2c(c1)OCCO2)Nc1ccc(Br)cc1	-0.1	67.0*	-10.9	-0.4	17	43
CCOc1ccccc1-n1c(SCC(=O)Nc2nccs2)nnc1-c1ccoc1C	2.3	73.0*	-0.6	8.5	53	23
CCCCc1ccc(N/C(N)=N/c2nc(C)cc(C)n2)cc1	·	·	·	·	·	3
CCc1cccc(C)c1NC(=O)CN(C)Cc1ccccc1F	1.3	-0.2	-5.9	3.5	6	0
CCOC(=O)Cn1c(=O)oc2cc(S(=O)(=O)Nc3ccc(F)cc3)ccc21	0.5	-1.0	-2.6	2.3	22	4
Cn1c(N)c(C(=O)COC(=O)C2(c3ccc(F)cc3)CCCC2)c(=O)n(C)c1=O	-0.1	-0.1	-0.8	1.9	40	7
Cc1ccc2nc(SC(C)C(=O)Nc3cccc([N+](=O)[O-])c3)[nH]c2c1 (centres undefined)	1.4	56.2*	-5.0	18.9	16	17
COC(=O)CS(=O)(=O)c1ccsc1C(=O)Nc1ccc(F)cc1	0.4	-7.7	-10.9	4.0	11	26
COc1ccc(COCC(O)CN2CCC(CN3C(=O)c4cccc5cccc(c45)C3=O)CC2)cc1OC (centres undefined)	0.9	21.8	-5.1	0.1	11	7
CC(=O)Nc1sc2c(c1C(c1ccccc1Cl)N1CCN(CCO)CC1)CCCC2 (centres undefined)	-0.3	36.5	5.0	-2.7	11	11
Cc1ccccc1NS(=O)(=O)c1cc(C(=O)NCCSC2CCCCC2)ccc1C	0.8	99.8*	11.2	2.4	21	8
CC12CCC(C(=O)N/N=C/c3ccc(O)cc3)(OC1=O)C2(C)C (centres undefined)	·	·	·	·	·	7
CC1CCC(C(C)C)C(OC(=O)Cn2c(-c3ccc(F)cc3)[n+](C)c3ccccc32)C1 (centres undefined)	0.9	100.1*	1.9	11.9	20	15
COc1cccc(NC(=O)CSc2nnc(Cc3cccs3)n2-c2ccc(C)cc2)c1	5.5	9.8	-3.6	32.2	27	18
COc1ccc(C2=CC(=O)CC(c3ccccc3)C2)cc1 (centres undefined)	1.5	59.1*	1.4	8.8	10	11
CC1(C)CC(=O)C2=C(C1)N(CCN1CCOCC1)C1=C(C(=O)CC(C)(C)C1)C2c1cccc(Cl)c1	2.0	61.1*	6.9	3.6	16	28
COc1c(C)cc(Br)cc1C(=O)Nc1ccc(Cc2ccncc2)cc1	0.4	96.5*	2.0	4.5	23	7

Source: PubChem BioAssay
